Results published in ChEMBL document CHEMBL1629530, “1,5-Benzoxazepines vs 1,5-benzodiazepines. one-pot microwave-assisted synthesis and evaluation for antioxidant activity and lipid peroxidation inhibition” (J Med Chem, 2010).
Active and inactive are the calls of the source. The calls are words filed in the database; no cut-off is given here.

What was measured:
[1] = system: Radical scavenging activity; assay: Antioxidant activity assessed as DPPH radical scavenging activity at 50 uM after 60 mins; type: functional
Procedure, shortened: (§1)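 DPPH 0.05 mM in absolute ethanol mixed with an equal volume of compound in DMSO (final 50 and 100 μM). Shaken vigorously, then left to stand 20 or 60 min. At least triplicate; absorbance SD under 10% of mean.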

[2] = system: Radical scavenging activity; assay: Antioxidant activity assessed as DPPH radical scavenging activity at 100 uM after 60 mins; type: functional; procedure, shortened: as §1
[3] = system: Radical scavenging activity; assay: Antioxidant activity assessed as DPPH radical scavenging activity at 50 uM after 20 mins; type: functional; procedure, shortened: as §1
Glycine max = assay: Inhibition of soybean lipoxygenase at 100 uM by UV absorbance based assay
Procedure, shortened: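 Soybean LOX (1 × 10^-4 w/v in saline, diluted 1:9 with saline) incubated at room temperature with sodium linoleate and compound in DMSO (100 μM). Conversion to 13-hydroperoxylinoleic acid recorded at 234 nm against a standard inhibitor. At least triplicate.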

[4] = system: Radical scavenging activity; assay: Antioxidant activity assessed as DPPH radical scavenging activity at 100 uM after 20 mins; type: functional; procedure, shortened: as §1
[5] = Inhibition of AAPH-induced linoleic acid lipid peroxidation; type: physicochemical
Procedure, shortened: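 Linoleic acid sodium salt (10 μL of 16 mM) in 0.05 M phosphate buffer pH 7.4, prethermostated at 37 °C. Oxidation started under air at 37 °C with 50 μL of 40 mM AAPH, compounds in DMSO. Conjugated diene hydroperoxide formation followed as rising absorbance at 234 nm; result given as IC50. At least triplicate.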

Rattus norvegicus [6] = assay: Antiinflammatory activity in Fisher 344 rat assessed as inhibition of carrageenan-induced paw edema at 0.01 mmol/kg, ip administered simultaneously with carrageenan; type: functional; conditions: Fisher 344, ip
Procedure, shortened: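 Edema induced by intradermal injection of 0.1 mL 2% carrageenin in water into right hind paw of Fisher 344 rats (150-200 g), both sexes, pregnant females excluded, fasted during experiment; 6-15 animals per group. Compound suspended in water with a few drops of Tween 80, given ip. Rats euthanized 3.5 h later. Injected minus uninjected paw weight compared with water-treated controls as % inhibition; mean of two experiments.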

Rattus norvegicus [7] = assay: Toxicity in Fisher 344 rat carrageenan-induced inflammation model at 0.2 mmol/kg, ip administered simultaneously with carrageenan; type: organism-based; conditions: in vivo

SMILES | Activity [1] [%] | Activity [2] [%] | Activity [3] [%] | inhibition (Glycine max) | Activity [4] [%] | IC50 [5] [µM] | inhibition in vivo at 10 µmol/kg (Rattus norvegicus [6]) [%] | Activity (Rattus norvegicus [7])
CC1=Nc2c(O)cccc2NC(C)(C)C1 | 67 | 65 | 44 | inactive | 66 | 77 | – | –
CC1(c2ccc(Cl)cc2)CC(c2ccc(Cl)cc2)=Nc2c(N)cccc2O1 (stereo not drawn) | 86 | 86 | 87 | inactive | 86 | 47.5 | – | –
CC1(c2cccc([N+](=O)[O-])c2)CC(c2cccc([N+](=O)[O-])c2)=Nc2c(O)cccc2N1 (stereo not drawn) | – | 32 | – | inactive | 32 | 46 | – | –
CC1(c2ccccc2)CC(c2ccccc2)=Nc2c(O)cccc2N1 (stereo not drawn) | – | 29 | – | 28% | 30 | 50 | – | –
CC(Cc1ccc(O)c(O)c1)C(C)Cc1ccc(O)c(O)c1 (stereo not drawn) | – | 96 | – | 84% | 93 | – | – | –
Cc1ccc(NC(=O)Oc2cccc3c2N=C(c2ccccc2)CC(C)(c2ccccc2)N3)cc1 (stereo not drawn) | – | 9 | – | 3% | 10 | 50 | – | –
CC1(C)CC(c2ccccc2)=Nc2ccccc2N1 | – | 14 | – | 6% | 15 | 45 | – | –
Cc1c(C)c2c(c(C)c1O)CCC(C)(C(=O)O)O2 (stereo not drawn) [TROLOX] | – | – | – | – | – | 63 | – | –
CC1=Nc2c(N)cccc2OC(C)(C)C1 | 88 | 86 | 87 | 98% | 86 | 70 | – | –
COc1cccc(C2=Nc3c(O)cccc3NC(C)(c3cccc(OC)c3)C2)c1 (stereo not drawn) | – | 27 | – | 37% | 27 | 60 | – | –
COc1ccc2c(c1)c(CC(=O)O)c(C)n2C(=O)c1ccc(Cl)cc1 [INDOMETHACIN] | – | – | – | – | – | – | 47 | –
CC1(c2ccc(Cl)cc2)CC(c2ccc(Cl)cc2)=Nc2c(O)cccc2N1 (stereo not drawn) | – | 53 | – | inactive | 54 | 2.5 | 35 | Non-toxic
COc1ccccc1C1=Nc2c(O)cccc2NC(C)(c2ccccc2OC)C1 (stereo not drawn) | – | 36 | – | 3% | 36 | 46 | – | –
